Reference: ChEMBL document CHEMBL1821605, “4-Quinazolinyloxy-diaryl ureas as novel BRAFV600E inhibitors” (Bioorg Med Chem Lett, 2011)
Calls of active or inactive are those of the source. The rule behind the calls is not given here.

How the values were obtained:
[1] = biological target: T1, Serine/threonine-protein kinase B-raf (Homo sapiens, UniProt P15056, V600E); assay: Binding affinity to BRAF V600E mutant
[2] = biological target: T1, Serine/threonine-protein kinase B-raf; assay: Inhibition of BRAF V600E mutant-dependent MEK phosphorylation in A375 cells; format: cell-based, A-375
[3] = Oral bioavailability in rat; format: ADME, organism-based; settings: in vivo
Outline: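 Oral bioavailability (%F) was measured in rats, generally dosing the hydrochloride salt; some compounds were given as free base.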

COLO 205 [4] = assay: Antitumor activity against human COLO205 cells xenografted in nude mouse assessed as tumor stasis at 100 mg/kg, po bid upto 8 days; format: functional, organism-based; parameters: dose 100 mg/kg
Outline: (§1)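 Mice bearing Colo-205 tumors were dosed orally bid at 30, 55 or 100 mg/kg and compared with a vehicle control group. Tumor growth was followed over the dosing period, […]. Outcomes recorded were stasis, regrowth, incidence of regressions and % growth inhibition. Significance was tested against vehicle.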

COLO 205 [5] = assay: Antitumor activity against human COLO205 cells xenografted in nude mouse assessed as tumor stasis at 55 mg/kg, po bid upto 8 days; format: functional, organism-based; parameters: dose 55 mg/kg; outline: as §1
COLO 205 [6] = assay: Antitumor activity against human COLO205 cells xenografted in nude mouse assessed as tumor stasis at > 100 mg/kg, […]; format: functional, organism-based; parameters: dose 100 mg/kg
[7] = AUC in mouse plasma at 100 mg/kg, po; format: ADME, organism-based; parameters: dose 100 mg/kg, route oral
Outline: (§2)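 Compound given orally to mice at the stated dose. Plasma exposure reported as AUC in μM × h.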

COLO 205 [8] = assay: Antitumor activity against human COLO205 cells xenografted in nude mouse assessed as tumor growth inhibition at 100 mg/kg, po bid upto 8 days; format: functional; settings: COLO 205, 192 h, read-out: TGI; outline: as §1
COLO 205 [9] = assay: Antitumor activity against human COLO205 cells xenografted in nude mouse assessed as complete suppression of tumor regrowth at 100 mg/kg, po bid before 15 days; format: functional, organism-based; parameters: dose 100 mg/kg; outline: as §1
Mus musculus [10] = assay: Toxicity in nude mouse xenografted with human COLO205 cells assessed as body weight loss at 30 to 100 mg/kg, po bid upto 15 days; format: organism-based, COLO 205; parameters: dose 30-100 mg/kg, route oral; settings: in vivo, 360 h
Outline: (§3)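 Body weight was monitored in Colo-205 xenograft-bearing mice during oral bid dosing, with maximum % loss recorded. Monitoring continued after dosing stopped to assess reversibility.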

Mus musculus [11] = assay: Toxicity in nude mouse xenografted with human COLO205 cells assessed as body weight loss at 10 to 100 mg/kg, po bid upto 15 days; format: organism-based, COLO 205; parameters: dose 10-100 mg/kg, route oral; settings: in vivo, 360 h; outline: as §3
Mus musculus [12] = assay: Inhibition of BRAF V600E mutant-dependent MEK phosphorylation in Colo205 cells xenografted in nude mouse at 100 mg/kg, po bid for 5 days measured at 10 hrs post-dose; format: functional; settings: COLO 205
Outline: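 Colo-205 xenograft mice were dosed orally at 100 mg/kg bid. On day 5 of dosing, tumor tissue was collected 10 h post-dose and phosphorylated MEK levels were measured against vehicle.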

Mus musculus [13] = assay: Inhibition of BRAF V600E mutant-dependent MEK phosphorylation in Colo205 cells xenografted in nude mouse at 100 mg/kg, po bid for 5 days measured at 24 hrs post-dose; format: functional; settings: COLO 205
Mus musculus [14] = assay: Inhibition of BRAF V600E mutant-dependent MEK phosphorylation in Colo205 cells xenografted in nude mouse assessed as compound concentration in tumor required for maximum % inhibition; format: functional
Mus musculus [15] = assay: Inhibition of BRAF V600E mutant-dependent MEK phosphorylation in Colo205 cells xenografted in nude mouse assessed as compound concentration in plasma required for maximum % inhibition; format: functional
[16] = AUC in mouse plasma at 30 mg/kg, po; format: ADME, organism-based; parameters: dose 30 mg/kg, route oral; outline: as §2
COLO 205 [17] = assay: Antitumor activity against human COLO205 cells xenografted in nude mouse assessed as tumor regression at 100 mg/kg, po bid upto 15 days; format: functional; outline: as §1
COLO 205 [18] = assay: Antitumor activity against human COLO205 cells xenografted in nude mouse assessed as tumor growth inhibition at 55 mg/kg, po bid upto 8 days; format: functional; settings: COLO 205, 192 h, read-out: TGI; outline: as §1
COLO 205 [19] = assay: Antitumor activity against human COLO205 cells xenografted in nude mouse assessed as tumor stasis at 100 mg/kg, po bid upto 15 days; format: functional, organism-based; parameters: dose 100 mg/kg; outline: as §1

T1 sequence (P15056 2-766 V600E limits assumed): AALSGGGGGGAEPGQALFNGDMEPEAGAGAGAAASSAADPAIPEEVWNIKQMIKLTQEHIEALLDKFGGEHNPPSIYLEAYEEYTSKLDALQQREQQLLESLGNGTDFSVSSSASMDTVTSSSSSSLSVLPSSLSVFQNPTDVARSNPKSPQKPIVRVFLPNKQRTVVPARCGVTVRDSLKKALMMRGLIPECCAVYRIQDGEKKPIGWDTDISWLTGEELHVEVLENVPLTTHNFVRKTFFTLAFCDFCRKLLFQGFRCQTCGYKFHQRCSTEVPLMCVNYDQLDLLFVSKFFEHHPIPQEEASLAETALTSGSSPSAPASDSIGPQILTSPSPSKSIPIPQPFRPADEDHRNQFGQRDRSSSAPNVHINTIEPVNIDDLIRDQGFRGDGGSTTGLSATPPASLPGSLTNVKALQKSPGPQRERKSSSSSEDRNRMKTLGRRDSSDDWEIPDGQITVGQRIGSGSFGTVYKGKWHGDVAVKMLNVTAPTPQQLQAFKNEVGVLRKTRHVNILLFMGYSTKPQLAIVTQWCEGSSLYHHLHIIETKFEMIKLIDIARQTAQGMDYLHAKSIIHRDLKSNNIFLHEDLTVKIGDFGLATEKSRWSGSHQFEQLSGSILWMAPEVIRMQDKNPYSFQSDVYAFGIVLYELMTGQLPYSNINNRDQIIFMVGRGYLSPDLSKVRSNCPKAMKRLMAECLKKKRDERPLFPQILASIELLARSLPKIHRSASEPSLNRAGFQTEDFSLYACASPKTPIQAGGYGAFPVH

Structure (SMILES): COc1cc2ncnc(Oc3cccc(NC(=O)Nc4ccc(Cl)cc4)c3)c2cc1OC
- Kd [1]: 30 nM
- IC50 [2]: 1850 nM

Structure (SMILES): COc1cc2ncnc(Nc3ccc(NC(=O)Nc4cc(C(C)(C)C)on4)cc3)c2cc1OC.Cl
- bioavailability [3]: < 1%

Structure (SMILES): COc1cc2ncnc(Nc3cccc(NC(=O)Nc4cc(C(C)(C)C)on4)c3)c2cc1OC
- Kd [1]: 40 nM
- IC50 [2]: 82 nM

Structure (SMILES): COc1cc2ncnc(Oc3cccc(NC(=O)Nc4cc(C(C)(C)C)on4)c3)c2cc1OC [listing 1 of 2 here]
- Kd [1]: 73 nM
- IC50 [2]: 121 nM

Structure (SMILES): COc1cc2ncnc(Oc3cccc(NC(=O)Nc4cc(C(C)(C)C)on4)c3)c2cc1OCCCN1CCOCC1.Cl
- bioavailability [3]: 20%

Structure (SMILES): COc1cc2ncnc(Sc3cccc(NC(=O)Nc4cc(C(C)(C)C)on4)c3)c2cc1OC [listing 1 of 2 here]
- Activity (COLO 205 [4]): Active
- Activity (COLO 205 [5]): Active
- Activity (COLO 205 [6]): inactive

Structure (SMILES): COc1cc2ncnc(Oc3cccc(NC(=O)Nc4ccc(Cl)c(C(F)(F)F)c4)c3)c2cc1OC
- Kd [1]: 98 nM
- IC50 [2]: 696 nM

Structure (SMILES): COCCOc1cc2ncnc(Oc3cccc(NC(=O)Nc4cc(C(C)(C)C)on4)c3)c2cc1OC.Cl
- bioavailability [3]: 56%

Structure (SMILES): COc1cc2c(Oc3cccc(NC(=O)Nc4cc(C(C)(C)C)on4)c3)ncnc2cc1O
- Kd [1]: 57 nM
- IC50 [2]: 110 nM
- bioavailability [3]: < 1%

Structure (SMILES): COc1cc2ncnc(Nc3ccc(NC(=O)Nc4cc(C(C)(C)C)on4)cc3)c2cc1OC
- Kd [1]: 478 nM

Structure (SMILES): COc1cc2c(Oc3cccc(NC(=O)Nc4cc(C(C)(C)C)on4)c3)ncnc2cc1OCCN1CCOCC1
- Kd [1]: 34 nM
- IC50 [2]: 165 nM
- bioavailability [3]: 52%
- AUC [7]: 48 µM·h
- inhibition in vivo at 100 mg/kg (COLO 205 [8]): 65%
- Activity (COLO 205 [9]): inactive
- Activity (Mus musculus [10]): Non-toxic
- Activity (Mus musculus [11]): Non-toxic
- inhibition in vivo at 100 mg/kg (Mus musculus [12]): 70%
- inhibition in vivo at 100 mg/kg (Mus musculus [13]): 50%
- Activity (Mus musculus [14]): 11 µM
- Activity (Mus musculus [15]): 2 µM

Structure (SMILES): COCCOc1cc2c(Oc3cccc(NC(=O)Nc4cc(C(C)(C)C)on4)c3)ncnc2cc1OC
- Kd [1]: 48 nM
- IC50 [2]: 59 nM

Structure (SMILES): COc1cc2ncnc(Oc3cc(NC(=O)Nc4cc(C(C)(C)C)on4)c(F)cc3F)c2cc1OC
- Kd [1]: 46 nM
- IC50 [2]: 113 nM
- bioavailability [3]: 14%

Structure (SMILES): COc1cc2ncnc(Oc3cccc(NC(=O)Nc4cc(C(C)(C)C)on4)c3)c2cc1O
- Kd [1]: 46 nM
- IC50 [2]: 86 nM

Structure (SMILES): COc1cc2ncnc(Oc3cccc(NC(=O)Nc4cc(C(C)(C)C)on4)c3)c2cc1OCCN1CCOCC1
- Kd [1]: 38 nM
- IC50 [2]: 52 nM
- bioavailability [3]: 11%

Structure (SMILES): COc1cc2ncnc(Oc3cccc(NC(=O)Nc4cccc(C(C)(C)C)c4)c3)c2cc1OC
- Kd [1]: 36 nM
- IC50 [2]: 333 nM

Structure (SMILES): COc1cc2ncnc(Oc3cccc(NC(=O)Nc4cc(C(C)(C)C)on4)c3)c2cc1OC.Cl
- bioavailability [3]: 49%
- AUC [16]: 12.5 µM·h
- Activity (COLO 205 [17]): 55%
- Activity (Mus musculus [10]): 8%
- inhibition in vivo at 100 mg/kg (Mus musculus [12]): ≥ 50%
- Activity (Mus musculus [14]): 24 µM
- Activity (Mus musculus [15]): 2.5 µM

Structure (SMILES): CCOc1cc2c(Oc3cccc(NC(=O)Nc4cc(C(C)(C)C)on4)c3)ncnc2cc1OC.Cl
- bioavailability [3]: 30%

Structure (SMILES): COCCOc1cc2ncnc(Oc3cccc(NC(=O)Nc4cc(C(C)(C)C)on4)c3)c2cc1OC
- Kd [1]: 57 nM
- IC50 [2]: 100 nM

Structure (SMILES): COc1cc2ncnc(Sc3cccc(NC(=O)Nc4cc(C(C)(C)C)on4)c3)c2cc1OC [listing 2 of 2 here]
- Kd [1]: 61 nM
- IC50 [2]: 118 nM
- AUC [16]: 22 µM·h
- inhibition in vivo at 100 mg/kg (COLO 205 [8]): 45%
- inhibition in vivo at 55 mg/kg (COLO 205 [18]): 45%
- Activity (Mus musculus [10]): Non-toxic
- Activity (Mus musculus [11]): Non-toxic
- inhibition in vivo at 100 mg/kg (Mus musculus [12]): 75%
- inhibition in vivo at 100 mg/kg (Mus musculus [13]): 55%
- Activity (Mus musculus [14]): 0.2 µM
- Activity (Mus musculus [15]): 0.2 µM

Structure (SMILES): COc1cc2ncnc(Oc3cc(NC(=O)Nc4cc(C(C)(C)C)on4)ccc3F)c2cc1OC
- Kd [1]: 72 nM
- IC50 [2]: 62 nM

Structure (SMILES): COc1cc2ncnc(Oc3cccc(NC(=O)Nc4cc(C(C)(C)C)on4)c3)c2cc1OC [listing 2 of 2 here]
- Activity (COLO 205 [19]): Active
- inhibition (Mus musculus [13]): inactive

Structure (SMILES): COc1cc2c(Oc3cccc(NC(=O)Nc4cc(C(C)(C)C)on4)c3)ncnc2cc1OCCCN1CCOCC1
- Kd [1]: 56 nM
- IC50 [2]: 96 nM
- bioavailability [3]: 18%

Structure (SMILES): COc1cc2ncnc(Oc3cccc(NC(=O)Nc4ccc(C(C)(C)C)cc4)c3)c2cc1OC
- Kd [1]: 96 nM
- IC50 [2]: 290 nM
- bioavailability [3]: 15%

Structure (SMILES): COc1cc2ncnc(Sc3cccc(NC(=O)Nc4cc(C(C)(C)C)on4)c3)c2cc1OC.Cl
- bioavailability [3]: 24%

Structure (SMILES): COc1cc2ncnc(Oc3cccc(NC(=O)Nc4cccc(C(F)(F)F)c4)c3)c2cc1OC
- Kd [1]: 46 nM
- IC50 [2]: 1660 nM

Structure (SMILES): COc1cc2ncnc(Oc3cccc(NC(=O)Nc4cc(C(C)(C)C)on4)c3)c2cc1OCCCN1CCOCC1
- Kd [1]: 29 nM
- IC50 [2]: 36 nM

Structure (SMILES): CCOc1cc2ncnc(Oc3cccc(NC(=O)Nc4cc(C(C)(C)C)on4)c3)c2cc1OC
- Kd [1]: 82 nM
- IC50 [2]: 173 nM

Structure (SMILES): COc1cc2ncnc(Oc3ccc(Cl)c(NC(=O)Nc4cc(C(C)(C)C)on4)c3)c2cc1OC
- Kd [1]: 99 nM
- IC50 [2]: 229 nM

Structure (SMILES): CCOc1cc2ncnc(Oc3cccc(NC(=O)Nc4cc(C(C)(C)C)on4)c3)c2cc1OC.Cl
- bioavailability [3]: 16%

Structure (SMILES): CCOc1cc2c(Oc3cccc(NC(=O)Nc4cc(C(C)(C)C)on4)c3)ncnc2cc1OC
- Kd [1]: 67 nM
- IC50 [2]: 80 nM

Structure (SMILES): COc1cc2ncnc(Oc3ccc(F)c(NC(=O)Nc4cc(C(C)(C)C)on4)c3)c2cc1OC
- Kd [1]: 56 nM
- IC50 [2]: 113 nM

Structure (SMILES): COCCOc1cc2c(Oc3cccc(NC(=O)Nc4cc(C(C)(C)C)on4)c3)ncnc2cc1OC.Cl
- bioavailability [3]: 13%

Structure (SMILES): COc1cc2ncnc(Oc3cc(NC(=O)Nc4cc(C(C)(C)C)on4)ccc3F)c2cc1OC.Cl
- bioavailability [3]: 22%

Structure (SMILES): COc1cc2ncnc(Oc3cccc(NC(=O)Nc4cc(C(C)(C)C)on4)c3C)c2cc1OC
- Kd [1]: 38 nM
- IC50 [2]: 179 nM

Structure (SMILES): COc1cccc(NC(=O)Nc2cccc(Oc3ncnc4cc(OC)c(OC)cc34)c2)c1
- Kd [1]: 90 nM
- IC50 [2]: 10000 nM

Structure (SMILES): COc1cc2ncnc(Oc3cccc(NC(=O)Nc4ccccc4)c3)c2cc1OC
- Kd [1]: 370 nM

Structure (SMILES): COc1cc2ncnc(Nc3cccc(NC(=O)Nc4cc(C(C)(C)C)on4)c3)c2cc1OC.Cl
- bioavailability [3]: 1.9%

Structure (SMILES): COc1cc2ncnc(Oc3cccc(NC(=O)Nc4cc(C(C)(C)C)on4)c3)c2cc1OCCN1CCCCC1
- Kd [1]: 96 nM
- IC50 [2]: 293 nM
